From ChEMBL document CHEMBL4052621, “Identification of new anti-inflammatory agents based on nitrosporeusine natural products of marine origin” (Eur J Med Chem, 2017)
Calls of active or inactive are those of the source. No cut-off for these calls is given here.

What was measured:
Mus musculus [1] = assay: Antiinflammatory activity in BALB/c mouse assessed as inhibition of LPS-induced IL-12 production at 10 mg/kg, ip pretreated for 3 days as single dose followed by LPS administration after 24 hrs by phycoerythrin staining based flow cytometry; type: functional, organism-based
RAW264.7 [2] = assay: Antiinflammatory activity in mouse RAW264.7 cells assessed as inhibition of LPS-induced IL-12 production at 50 uM after 24 hrs by phycoerythrin staining based flow cytometry; type: functional, cell-based
Procedure, shortened: (§1)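 Cytokine bead array on protein extracts of RAW 264.7 cells treated with LPS plus compound at 50 µM. Read-outs were IL-12, IL-6, TNF-α, MCP-1 and IFN-γ, referenced to LPS-treated cells. Mean ± SD, n = 3 independent experiments.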

Mus musculus [3] = species: Mus musculus; assay: Inhibition of LPS-induced NFkappaB phosphorylation in mouse RAW264.7 cells at 50 uM after 24 hrs by Western blot analysis; type: cell-based
Procedure, shortened: (§2)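 Protein was isolated from control, LPS, and LPS + compound (50 µM) RAW 264.7 cultures and immunoblotted. iNOS, COX-2 and phospho-NF-κB were quantified densitometrically against β-actin. Mean ± SD of 3 independent experiments, compared with LPS treatment.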

RAW264.7 [4] = assay: Antiinflammatory activity in mouse RAW264.7 cells assessed as inhibition of LPS-induced COX-2 production at 50 uM after 24 hrs by Western blot analysis; type: functional, cell-based; procedure, shortened: as §2
RAW264.7 [5] = assay: Antiinflammatory activity in mouse RAW264.7 cells assessed as inhibition of LPS-induced ROS production after 24 hrs by CM-H2DCFDA dye based fluorescence assay; type: functional, cell-based
Procedure, shortened: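 Intracellular ROS was measured in LPS-treated RAW 264.7 cells exposed to compounds at several doses. The read-out was mean fluorescence intensity, compared with LPS-treated cells. Data are mean ± SD of three independent experiments.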

RAW264.7 [6] = assay: Selectivity index, ratio IC50 for cytotoxicity against mouse RAW264.7 cells to IC50 for antiinflammatory activity in mouse RAW264.7 cells; type: functional
Procedure, shortened: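 Ratio A/B in RAW 264.7 cells. A is the cytotoxicity IC50 from the MTT assay. B is the IC50 for inhibiting NO production in LPS-stimulated cells, with nitrite in the culture medium measured by Griess reagent. Both IC50s are reported with 95% confidence intervals.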

RAW264.7 [7] = assay: Antiinflammatory activity in mouse RAW264.7 cells assessed as inhibition of LPS-induced NO production after 24 hrs by Griess assay; type: functional, cell-based; conditions: for IC50: RAW264.7, 24 h
Procedure, shortened: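 LPS-stimulated RAW264.7 cells were co-treated with compound. Nitrite, a stable NO metabolite, was measured in culture medium with Griess reagent. IC50 (µM) was reported with a 95% confidence interval.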

Mus musculus [8] = assay: Antiinflammatory activity in BALB/c mouse assessed as inhibition of LPS-induced MCP-1 production at 10 mg/kg, ip pretreated for 3 days as single dose followed by LPS administration after 24 hrs by phycoerythrin staining based flow cytometry; type: functional, organism-based
RAW264.7 [9] = assay: Antiinflammatory activity in mouse RAW264.7 cells assessed as inhibition of LPS-induced […] production at 50 uM after 24 hrs by phycoerythrin staining based flow cytometry; type: functional, cell-based; procedure, shortened: as §1
Mus musculus [10] = assay: Antiinflammatory activity in BALB/c mouse assessed as inhibition of LPS-induced IL-6 production at 10 mg/kg, ip pretreated for 3 days as single dose followed by LPS administration after 24 hrs by phycoerythrin staining based flow cytometry; type: functional, organism-based
Mus musculus [11] = assay: Antiinflammatory activity in BALB/c mouse assessed as inhibition of LPS-induced TNF-alpha production at 10 mg/kg, ip pretreated for 3 days as single dose followed by LPS administration after 24 hrs by phycoerythrin staining based flow cytometry; type: functional, organism-based
RAW264.7 [12] = assay: Cytotoxicity against mouse RAW264.7 cells assessed as decrease in cell viability after 24 hrs by MTT assay; type: cell-based; conditions: RAW264.7, 24 h
Procedure, shortened: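 RAW264.7 macrophage viability after compound exposure was measured by MTT assay. IC50 (µM) was calculated and reported with a 95% confidence interval.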

RAW264.7 [13] = assay: Antiinflammatory activity in mouse RAW264.7 cells assessed as inhibition of LPS-induced IL-6 production at 50 uM after 24 hrs by phycoerythrin staining based flow cytometry; type: functional, cell-based; procedure, shortened: as §1
RAW264.7 [14] = assay: Antiinflammatory activity in mouse RAW264.7 cells assessed as inhibition of LPS-induced iNOS production at 50 uM after 24 hrs by Western blot analysis; type: functional, cell-based; procedure, shortened: as §2
RAW264.7 [15] = assay: Antiinflammatory activity in mouse RAW264.7 cells assessed as inhibition of LPS-induced MCP-1 production at 50 uM after 24 hrs by phycoerythrin staining based flow cytometry; type: functional, cell-based; procedure, shortened: as §1
Mus musculus [16] = assay: Antiinflammatory activity in BALB/c mouse assessed as inhibition of LPS-induced […] production at 10 mg/kg, ip pretreated for 3 days as single dose followed by LPS administration after 24 hrs by phycoerythrin staining based flow cytometry; type: functional, organism-based
RAW264.7 [17] = assay: Antiinflammatory activity in mouse RAW264.7 cells assessed as inhibition of LPS-induced TNF-alpha production at 50 uM after 24 hrs by phycoerythrin staining based flow cytometry; type: functional, cell-based; procedure, shortened: as §1

| Structure (SMILES) | Ratio IC50 (RAW264.7 [6]) | IC50 (RAW264.7 [7]) | IC50 (RAW264.7 [12]) | other results |
| --- | --- | --- | --- | --- |
| O=C(S[C@]12CC[C@H](O)[C@H]1C(=O)NC2=O)c1cccs1 (relative stereo) | 297.0519 | 36.6 µM | 10900 µM | inhibition (Mus musculus [1]): Active; inhibition (RAW264.7 [2]): Active; inhibition (Mus musculus [3]): Active; inhibition (RAW264.7 [4]): Active; inhibition (RAW264.7 [5]): Dose-dependent effect; inhibition (Mus musculus [8]): Active; inhibition (RAW264.7 [9]): Active; inhibition (Mus musculus [10]): Active; inhibition (Mus musculus [11]): Active; inhibition (RAW264.7 [13]): Active; inhibition (RAW264.7 [14]): Active; inhibition (RAW264.7 [15]): Active; inhibition (Mus musculus [16]): Active; inhibition (RAW264.7 [17]): Active |
| O=C(S[C@]12CC[C@@H](O)[C@H]1C(=O)NC2=O)c1ccc(O)cc1 | 14.67 | 42 µM | 616 µM | – |
| O=C(Cc1ccccc1)S[C@]12CC[C@H](O)[C@H]1C(=O)NC2=O (relative stereo) | 5.418 | 143 µM | 774 µM | – |
| O=C(S[C@@]12CC[C@H](O)[C@@H]1C(=O)NC2=O)c1ccccc1Cl (relative stereo) | 5.245 | – | 668 µM | – |
| CC(=O)O[C@@H]1CC[C@@]2(SC(=O)c3ccc(F)cc3)C(=O)NC(=O)[C@@H]12 | – | – | – | inhibition (RAW264.7 [7]): Active |
| CC(=O)S[C@]12CCC[C@H]1C(=O)NC2=O (relative stereo) | 11.39 | 59.2 µM | 674 µM | – |
| CC(=O)S[C@@]12CC[C@H](O)[C@@H]1C(=O)NC2=O (relative stereo) | 3.7762 | 148 µM | 558 µM | – |
| O=C(Cc1ccccc1)S[C@]12CCC[C@H]1C(=O)NC2=O (relative stereo) | 7.48 | 56.9 µM | 426 µM | – |
| CC(=O)O[C@H]1CC[C@]2(SC(=O)c3ccc(F)cc3)C(=O)NC(=O)[C@H]12 | – | – | – | inhibition (RAW264.7 [7]): Active |
| CC(=O)SC12CCC=C1C(=O)NC2=O (stereo not given) | 9 | 20.5 µM | 184 µM | – |
| CC(=O)O[C@H]1CCC2=C1C(=O)NC2=O | 0.1477 | 867 µM | 128 µM | – |
| O=C(S[C@]12CC[C@H](O)[C@H]1C(=O)NC2=O)c1ccc(F)cc1 (relative stereo) | 1.49 | 318 µM | 474 µM | – |
| O=C(SC12CCC(O)C1C(=O)NC2=O)c1ccc(O)cc1 (racemic) | 1.925 | 225 µM | 434 µM | – |
| O=C1NC(=O)C2=C1CC[C@@H]2O | 2.26 | 95.9 µM | 217 µM | – |
| CC(=O)S[C@]12CC[C@H](O)[C@H]1C(=O)NC2=O (relative stereo) | 1.029 | 833 µM | 857 µM | – |
| CC(=O)OC1CC[C@]2(SC(=O)c3ccccc3)C(=O)NC(=O)[C@H]12 (stereo not given in full) | 29.74 | 64.3 µM | 1910 µM | – |

| Structure (SMILES) | Ratio IC50 (RAW264.7 [6]) | IC50 (RAW264.7 [7]) | IC50 (RAW264.7 [12]) | other results |
| --- | --- | --- | --- | --- |
| O=C(S[C@]12CC[C@H](O)[C@H]1C(=O)NC2=O)c1ccccc1 (relative stereo) | 261.7025 | 65.2 µM | 17100 µM | – |
| O=C(S[C@]12CCC[C@H]1C(=O)NC2=O)c1ccc(F)cc1 (relative stereo) | 0.9841 | 390 µM | 384 µM | – |
| CC(=O)OC1CC[C@]2(SC(=O)Cc3ccccc3)C(=O)NC(=O)[C@H]12 (stereo not given in full) | 23.57 | 68.2 µM | 1610 µM | – |
| O=C1NC(=O)C2=C1CCC2SC(=O)c1cccs1 (stereo not given) | 0.4108 | 65 µM | 26.7 µM | – |
| O=C(Cc1ccccc1)SC12CCC=C1C(=O)NC2=O (stereo not given) | 3.042 | 30.6 µM | 93.1 µM | – |
| O=C1NC(=O)C2=C1CC[C@H]2O | 2.631 | 121 µM | 319 µM | – |
| CC(=O)O[C@@H]1CC[C@]2(SC(=O)c3ccc(F)cc3)C(=O)NC(=O)[C@H]12 | – | – | – | inhibition (RAW264.7 [7]): Active |
| O=C(S[C@]12CC[C@H](O)[C@H]1C(=O)NC2=O)c1ccccc1Cl (relative stereo) | 4.022 | 178 µM | 717 µM | – |
| O=C(S[C@]12CCC[C@H]1C(=O)NC2=O)c1ccccc1Cl (relative stereo) | 13.95 | 59.8 µM | 834 µM | – |
| CC(=O)OC1CC[C@]2(SC(=O)c3ccccc3Cl)C(=O)NC(=O)[C@H]12 (stereo not given in full) | 89.51 | 101 µM | 9080 µM | – |
| O=C(SC1CC[C@]2(SC(=O)c3ccc(F)cc3)C(=O)NC(=O)[C@H]12)c1ccc(F)cc1 (stereo not given in full) | 2.142 | 98.3 µM | 211 µM | – |
| O=C(Cc1ccccc1)S[C@@]12CC[C@H](O)[C@@H]1C(=O)NC2=O (relative stereo) | 6.322 | 132 µM | 834 µM | – |
| O=C(S[C@@]12CC[C@H](O)[C@@H]1C(=O)NC2=O)c1ccccc1 (relative stereo) | 6.622 | 72.4 µM | 479 µM | – |
| O=C(S[C@@]12CC[C@@H](O)[C@@H]1C(=O)NC2=O)c1ccc(O)cc1 | 22.99 | 127 µM | 2910 µM | – |
| O=C(Cc1ccccc1)SC1CC[C@]2(SC(=O)Cc3ccccc3)C(=O)NC(=O)[C@H]12 (stereo not given in full) | 12.36 | 57.5 µM | 711 µM | – |
